The results in this text go back to ChEMBL document CHEMBL3351887, “'Click' assembly of glycoclusters and discovery of a trehalose analogue that retards Aβ40 aggregation and inhibits Aβ40-induced neurotoxicity” (Bioorg Med Chem Lett, 2014).

In assay [1] the target is Amyloid-beta precursor protein (Homo sapiens) (UniProt P05067). Put plainly: Inhibition of amyloid beta-40 aggregation (unknown origin) assessed as extension of lag phase of Abeta40 aggregation by ThT fluorescence assay. In a few lines: (§1)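 Monomer-rich Aβ40 (35 µM, supernatant after NaOH dissolution, sonication and ultracentrifugation) was incubated with 10 nM–100 µM compound in 20 mM phosphate buffer pH 7.4 (I 0.15 M), with 20 µM ThT and 0.007% NaN3, quiescent at 37 °C. Fluorescence (ex 440, em 480 nm) was read every 5 min. Lag time came from an empirical sigmoidal nonlinear-regression fit; mean ± SE of four independent experiments.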
Amyloid-beta precursor protein (Homo sapiens), sequence (P05067 whole entry): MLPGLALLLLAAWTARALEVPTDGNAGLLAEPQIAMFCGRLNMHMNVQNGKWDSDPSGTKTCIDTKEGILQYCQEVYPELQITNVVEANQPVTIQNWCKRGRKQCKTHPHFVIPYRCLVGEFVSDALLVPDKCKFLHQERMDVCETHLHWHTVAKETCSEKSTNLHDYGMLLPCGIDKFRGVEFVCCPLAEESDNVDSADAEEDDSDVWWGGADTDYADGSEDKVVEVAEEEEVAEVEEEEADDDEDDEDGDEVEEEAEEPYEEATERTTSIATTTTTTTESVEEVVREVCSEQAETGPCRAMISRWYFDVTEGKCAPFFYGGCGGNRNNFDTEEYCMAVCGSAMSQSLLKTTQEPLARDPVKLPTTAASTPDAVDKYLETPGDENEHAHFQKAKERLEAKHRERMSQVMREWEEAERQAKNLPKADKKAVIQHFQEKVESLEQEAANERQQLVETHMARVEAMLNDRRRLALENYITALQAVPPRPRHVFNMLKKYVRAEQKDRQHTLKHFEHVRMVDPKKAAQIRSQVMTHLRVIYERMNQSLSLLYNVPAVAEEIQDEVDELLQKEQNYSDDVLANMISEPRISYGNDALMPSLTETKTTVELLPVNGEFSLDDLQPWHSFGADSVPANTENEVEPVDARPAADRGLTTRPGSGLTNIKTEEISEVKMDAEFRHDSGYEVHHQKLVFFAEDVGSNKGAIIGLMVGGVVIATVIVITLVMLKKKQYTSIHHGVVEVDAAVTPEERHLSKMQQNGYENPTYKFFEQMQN

Assay [2] shares this target. The assay is described as follows: Inhibition of amyloid beta-40 aggregation (unknown origin) assessed as extension of lag phase of Abeta40 aggregation at 100 uM by ThT fluorescence assay. On the set-up: scale not given: the % may be the effect or the level left. In a few lines: as §1

Turning to `OC[C@H]1O[C@@H](O[C@H]2[C@H](O)[C@@H](O)[C@H](n3cc(COCC(COCc4cn([C@@H]5O[C@H](CO)[C@@H](O[C@@H]6O[C@H](CO)[C@H](O)[C@H](O)[C@H]6O)[C@H](O)[C@H]5O)nn4)(COCc4cn([C@@H]5O[C@H](CO)[C@@H](O[C@@H]6O[C@H](CO)[C@H](O)[C@H](O)[C@H]6O)[C@H](O)[C@H]5O)nn4)COCC(COCc4cn([C@@H]5O[C@H](CO)[C@@H](O[C@@H]6O[C@H](CO)[C@H](O)[C@H](O)[C@H]6O)[C@H](O)[C@H]5O)nn4)(COCc4cn([C@@H]5O[C@H](CO)[C@@H](O[C@@H]6O[C@H](CO)[C@H](O)[C@H](O)[C@H]6O)[C@H](O)[C@H]5O)nn4)COCc4cn([C@@H]5O[C@H](CO)[C@@H](O[C@@H]6O[C@H](CO)[C@H](O)[C@H](O)[C@H]6O)[C@H](O)[C@H]5O)nn4)nn3)O[C@@H]2CO)[C@H](O)[C@@H](O)[C@H]1O`, the inhibition result in assay [1] was “Dose-dependent effect”. Moreover, the Activity in assay [2] was found to be 28%.

For the molecule `OC[C@H]1O[C@@H](n2cc(COCC(COCc3cn([C@@H]4O[C@H](CO)[C@@H](O)[C@H](O)[C@H]4O)nn3)(COCc3cn([C@@H]4O[C@H](CO)[C@@H](O)[C@H](O)[C@H]4O)nn3)COCC(COCc3cn([C@@H]4O[C@H](CO)[C@@H](O)[C@H](O)[C@H]4O)nn3)(COCc3cn([C@@H]4O[C@H](CO)[C@@H](O)[C@H](O)[C@H]4O)nn3)COCc3cn([C@@H]4O[C@H](CO)[C@@H](O)[C@H](O)[C@H]4O)nn3)nn2)[C@H](O)[C@@H](O)[C@@H]1O`, the inhibition result in assay [1] was “Dose-dependent effect”. The Activity in assay [2] was found to be 28%.
